The record followed here is ChEMBL document CHEMBL1765039, “Geminal dialkyl derivatives of N-substituted pantothenamides: synthesis and antibacterial activity” (2011).

The subject of one test is Acinetobacter baumannii. The experiment in a line: Antibacterial activity against Acinetobacter baumannii 19606 at 150 ug/ml after 24 hrs by agar diffusion method. It counts as functional. Particulars: Acinetobacter baumannii, 19606, 24 h, read-out: DIZ. Put shortly: (§1)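 Agar diffusion per NCCLS. Mueller-Hinton agar plates were swab-inoculated and dried 5 min. Sterile 1 cm discs were loaded with compound solution and placed on the plates. Incubation was 24 h at 37 °C (A. baumannii, E. coli, K. pneumoniae, S. aureus) or 30 °C (B. subtilis). Read-out was inhibition zone diameter, with ampicillin as positive control.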

In a further test the test system is Klebsiella pneumoniae. Description: Antibacterial activity against Klebsiella pneumoniae 13883 at 150 ug/ml after 24 hrs by agar diffusion method. It counts as functional. The note with it: Klebsiella pneumoniae, 13883, 24 h, read-out: DIZ. Summed up:
as §1
Background: Agar diffusion results depend on both activity and mobility in agar.

In test [1] the test system is Staphylococcus aureus. The experiment in a line: Antibacterial activity against 10^6 CFU/ml oxacillin-susceptible Staphylococcus aureus ATCC 29213 after 18 hrs by NCCLS broth microdilution method. It counts as functional. The note with it: ATCC 29213, 18 h. Summed up:
(§2)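 Broth microdilution per NCCLS, in 96-well plates; strains grown on Trypticase soy media. Compounds dissolved in 10% (v/v) acetone in water, serially diluted to 0.5–256 µg/mL (10 levels, twofold). Wells inoculated with 10⁶ cfu/mL suspension, 37 °C for 18 h. MIC = lowest concentration with no visible growth, converted to µM by molecular weight; average of at least four separate experiments.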
In general terms: Dilution methods test growth across graded concentrations, often in twofold steps.

Test [2] concerns Staphylococcus aureus. Description: Antibacterial activity against 10^6 CFU/ml methicillin or oxacillin-resistant Staphylococcus aureus ATCC 43300 after 18 hrs by NCCLS broth microdilution method. The test is classed as functional. Particulars: ATCC 43300, 18 h. Summed up: as §2
The subject of test [3] is Staphylococcus aureus. Description: Antibacterial activity against Staphylococcus aureus 29213 at 150 ug/ml after 24 hrs by agar diffusion method. It counts as functional. The note with it: Staphylococcus aureus, 29213, 24 h; read-out: DIZ. Put shortly: as §1
A further test has as its system Escherichia coli. The experiment in a line: Activity of Escherichia coli pantothenate kinase. Put shortly: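 E. coli PanK, expressed and purified, at 278 nM in 50 mM Tris-HCl pH 7.6. Mix: ATP 1.5 mM, NADH 0.3 mM, phosphoenolpyruvate 0.5 mM, MgCl₂ 10 mM, KCl 20 mM, pyruvate kinase and lactate dehydrogenase (5 units each). Started by adding substrate (10–160). ADP formation was coupled to NADH loss, read at 340 nm, 25 °C. Kinetic parameters came from a Michaelis–Menten fit.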

In brackets after ≈: the same amount, converted by molar mass.

For orientation: MIC means the lowest concentration found to suppress growth. Low values mean greater potency, high ones weaker potency. As usually defined, the Km is the substrate concentration at which the rate is half of its maximum. The term kcat denotes the number of substrate molecules converted per active site and unit of time at saturation.

`CCCCCNC(=O)CCNC(=O)[C@H](O)[C@@](C)(CO)Cc1ccccc1`: the zone of inhibition at 150 µg/mL is below 11 mm in the test on Acinetobacter baumannii, below 11 mm in the test with Klebsiella pneumoniae and 16 mm in the test with Staphylococcus aureus [3]. Besides, the MIC in the test on Staphylococcus aureus [1] and against Staphylococcus aureus [2] was above 703 µM in each case.

Regarding `CCCCCCCCCNC(=O)CCNC(=O)[C@H](O)C(C)(C)CO`, the zone of inhibition at 150 µg/mL was below 11 mm in the test on Acinetobacter baumannii, below 11 mm in the test with Klebsiella pneumoniae and 16 mm with Staphylococcus aureus [3]. Also, the MIC against Staphylococcus aureus [1] and in the test with Staphylococcus aureus [2] was 0.4 µM (≈ 0.138 µg/mL) in each case.

Take `C=CC[C@](C)(CO)[C@@H](O)C(=O)NCCC(=O)NCCCCCCCCC`: the values for the zone of inhibition at 150 µg/mL in the test with Acinetobacter baumannii, in the test with Klebsiella pneumoniae and in the test with Staphylococcus aureus [3] were below 11 mm, below 11 mm and 16 mm, respectively. Besides, the MIC against Staphylococcus aureus [1] and in the test on Staphylococcus aureus [2] was 1 µM (≈ 0.371 µg/mL) throughout.

For the compound `CCCCCNC(=O)CCNC(=O)[C@H](O)[C@@](C)(CO)CCC`, the zone of inhibition at 150 µg/mL in the test with Acinetobacter baumannii was below 11 mm; in the test with Klebsiella pneumoniae it was below 11 mm; with Staphylococcus aureus [3], 16 mm. Moreover, the MIC in the test with Staphylococcus aureus [1] and in the test with Staphylococcus aureus [2] was 13 µM (≈ 4.11 µg/mL) in each case.

On to `CCCCCNC(=O)CCNC(=O)[C@H](O)[C@@](C)(CO)CC1CC1`, for which the figures for the zone of inhibition at 150 µg/mL in the test with Acinetobacter baumannii, with Klebsiella pneumoniae and with Staphylococcus aureus [3] were below 11 mm, below 11 mm and 16 mm, respectively. Moreover, the MIC against Staphylococcus aureus [1] and with Staphylococcus aureus [2] was 24 µM (≈ 7.88 µg/mL) in each case.

In the case of `CCCCCNC(=O)CCNC(=O)[C@H](O)C(CO)(CCC)CCC`, the values for the zone of inhibition at 150 µg/mL in the test with Acinetobacter baumannii, in the test with Klebsiella pneumoniae and with Staphylococcus aureus [3] were below 11 mm, below 11 mm and 16 mm, respectively. The MIC in the test with Staphylococcus aureus [1] and against Staphylococcus aureus [2] was above 744 µM each time.

Turning to `CCCCCNC(=O)CCNC(=O)[C@H](O)[C@@](C)(CO)CC(C)C`, the results for the zone of inhibition at 150 µg/mL in the test on Acinetobacter baumannii, in the test with Klebsiella pneumoniae and in the test on Staphylococcus aureus [3] were below 11 mm, below 11 mm and 16 mm, respectively. For the same compound, the MIC in the test on Staphylococcus aureus [1] was 101 µM (≈ 33.4 µg/mL); in the test on Staphylococcus aureus [2], 51 µM (≈ 16.9 µg/mL).

With `CCCCCC[C@](C)(CO)[C@@H](O)C(=O)NCCC(=O)NCCCCC`, the results for the zone of inhibition at 150 µg/mL with Acinetobacter baumannii, in the test with Klebsiella pneumoniae and with Staphylococcus aureus [3] were below 11 mm, below 11 mm and 16 mm, respectively. For the same compound, the MIC against Staphylococcus aureus [1] and in the test on Staphylococcus aureus [2] was above 715 µM in each case.

`CCCCCNC(=O)CCNC(=O)[C@H](O)[C@@](C)(CO)CC1CCC1`: the figures for the zone of inhibition at 150 µg/mL with Acinetobacter baumannii, in the test with Klebsiella pneumoniae and in the test on Staphylococcus aureus [3] were below 11 mm, below 11 mm and 16 mm, respectively. The MIC against Staphylococcus aureus [1] and in the test with Staphylococcus aureus [2] was 374 µM (≈ 128 µg/mL) throughout.

Consider `CCCCCNC(=O)CCNC(=O)[C@H](O)C(C)(C)CO`, for which the zone of inhibition at 150 µg/mL in the test with Acinetobacter baumannii was below 11 mm; in the test with Klebsiella pneumoniae, below 11 mm; in the test with Staphylococcus aureus [3] it was 16 mm. Further, the MIC with Staphylococcus aureus [1] and against Staphylococcus aureus [2] was 7 µM (≈ 2.02 µg/mL) each time.

As to `CCCCCNC(=O)CCNC(=O)[C@H](O)[C@](C)(CC)CO`, the figures for the zone of inhibition at 150 µg/mL in the test on Acinetobacter baumannii, in the test on Klebsiella pneumoniae and with Staphylococcus aureus [3] were below 11 mm, below 11 mm and 16 mm, respectively. For the same compound, the MIC in the test with Staphylococcus aureus [1] and in the test on Staphylococcus aureus [2] was 7 µM (≈ 2.12 µg/mL) in each case.

Regarding `C=CC[C@](C)(CO)[C@@H](O)C(=O)NCCC(=O)NCCCCC`, the zone of inhibition at 150 µg/mL in the test with Acinetobacter baumannii is below 11 mm; in the test with Klebsiella pneumoniae, below 11 mm; in the test with Staphylococcus aureus [3] it was 16 mm. For the same compound, the Km with Escherichia coli was 534 µM. In the test with Escherichia coli, the catalytic constant (kcat) turned out to be 0.87 s⁻¹. The MIC against Staphylococcus aureus [1] and against Staphylococcus aureus [2] was 3.2 µM (≈ 1.01 µg/mL) throughout.

Consider `C=CCC(CO)(CC=C)[C@@H](O)C(=O)NCCC(=O)NCCCCC`, for which the zone of inhibition at 150 µg/mL with Acinetobacter baumannii was below 11 mm; in the test on Klebsiella pneumoniae, below 11 mm; with Staphylococcus aureus [3], 16 mm. The MIC against Staphylococcus aureus [1] and in the test on Staphylococcus aureus [2] was 376 µM (≈ 128 µg/mL) throughout.
